pIC50: −log10 of the molar value.
Key:
LLC-PK1 [1] = test: Cytotoxicity against pig LLC-PK1 cells after 72 hrs by MTT assay; type: cell-based; conditions: Sus scrofa, LLC-PK1, 72 h
Summary of the method: (§1)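 LLC-PK1 empty-vector lines grown in M199 with 10% FBS; transfected lines also in 0.5 mg/mL G418. MTT assay: 4000 cells/well for 24 h, then serially diluted drug for 72 h at 37 °C, 5% CO2. MTT 4 h, acidified ethanol, A570 minus 690 nm. IC50 is 50% of untreated absorbance. Triplicate wells, three experiments.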

[2] = Cytotoxicity against doxorubicin-selected human ZR-75B cells after 72 hrs by MTT assay; type: functional, cell-based
Summary of the method: (§2)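 Lines grown in RPMI with 10% FBS and 2 mM L-glutamine. MTT assay: 4000 cells/well attached 24 h before serially diluted drug, then 72 h exposure at 37 °C, 5% CO2. MTT in IMDM 4 h, lysis in acidified ethanol 15 min, absorbance 570 nm minus 690 nm. IC50 is the concentration halving untreated absorbance. Three independent experiments, each in triplicate.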

[3] = Cytotoxicity against human MES-SA cells after 72 hrs by MTT assay; type: functional, cell-based
Summary of the method: (§3)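 MES-SA and MES-SA/Dx5 lines kept in McCoy's 5A with 10% FBS. MTT assay: seeded at 4000 cells/well for 24 h, serial drug dilutions, 72 h at 37 °C and 5% CO2. MTT 4 h, acidified ethanol lysis, A570 corrected at 690 nm. IC50 is 50% absorbance versus untreated wells. Three separate experiments in triplicate.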

[4] = Cytotoxicity against P-gp expressing human KBV1 cells after 72 hrs by MTT assay in presence of 100 nM TQR; conditions: KB-V1, 72 h
[5] = Aqueous solubility of the compound; type: physicochemical; conditions: buffer
NIH3T3 [6] = test: Cytotoxicity against mouse NIH/3T3 cells transfected with wild type p-glycoprotein ABCB1 selected at 600 ug/ml vincristine after 72 hrs by MTT assay; type: functional, cell-based; conditions: NIH3T3, 72 h, in the assay text read “600 ng/ml” for “600 ug/ml”
Summary of the method: (§4)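 Grown in DMEM with 10% FBS. MTT assay: 4000 cells/well, 24 h settling, serial dilutions of drug, 72 h at 37 °C in 5% CO2. MTT in IMDM 4 h, then acidified ethanol 15 min, A570 with 690 nm background. IC50 is the concentration reducing absorbance to 50% of untreated control. Three experiments in triplicate. KB-V1-R comes from KB-V1 grown long-term drug-free.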

[7] = Cytotoxicity against P-gp-negative human KB-3-1 cells after 72 hrs by MTT assay in presence of 1 uM verapamil; type: functional, cell-based; conditions: KB 3-1, 72 h
Summary of the method: (§5)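 KB-3-1 and KB-V1 cells in DMEM. Test drug co-administered with a P-gp inhibitor at: verapamil 1 uM, CsA 10 uM, DCPQ 100 nM, TQR 100 nM. MTT assay after 72 h at 37 °C: 4000 cells/well, MTT 4 h, acidified ethanol, A570 corrected at 690 nm. IC50 ± SD at 50% of untreated absorbance. Three experiments in triplicate.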

NIH3T3 [8] = test: Cytotoxicity against mouse NIH/3T3 cells selected at 1 ug/mL colchicine after 72 hrs by MTT assay; type: functional, cell-based; conditions: NIH3T3, 72 h; summary of the method: as §4
[9] = Cytotoxicity against P-gp expressing human KBV1 cells after 72 hrs by MTT assay in presence of 1 uM verapamil; type: functional, cell-based; conditions: KB-V1, 72 h; summary of the method: as §5
[10] = Cytotoxicity against human Ew36 cells after 72 hrs by MTT assay; type: functional, cell-based; conditions: Ew36, 72 h; summary of the method: as §2
NCI/ADR-RES = test: Cytotoxicity against adriamycin-selected human NCI/ADR-RES cells after 72 hrs by MTT assay; type: functional, cell-based; summary of the method: as §2
HEK293 [11] = test: Cytotoxicity against human HEK293 cells after 72 hrs by MTT assay; type: functional, cell-based; conditions: HEK293, 72 h; summary of the method: as §4
[12] = Cytotoxicity against adriamycin-selected human MES-SA cells after 72 hrs by MTT assay; type: functional, cell-based; summary of the method: as §3
OVCAR-8 = test: Cytotoxicity against human OVCAR8 cells after 72 hrs by MTT assay; type: functional, cell-based; conditions: OVCAR-8, 72 h; summary of the method: as §2
[13] = Cytotoxicity against P-gp-negative human KB-3-1 cells after 72 hrs by MTT assay in presence of 10 uM CsA; type: functional, cell-based; conditions: KB 3-1, 72 h; summary of the method: as §5
SW-620 [14] = test: Cytotoxicity against human SW620 cells selected at 20 ng/mL adriamycin after 72 hrs by MTT assay; type: functional, cell-based; conditions: SW-620, 72 h; summary of the method: as §2
NIH3T3 [15] = test: Cytotoxicity against mouse NIH/3T3 cells after 72 hrs by MTT assay; type: cell-based; conditions: NIH3T3, 72 h; summary of the method: as §4
SW-620 [16] = test: Cytotoxicity against human SW620 cells after 72 hrs by MTT assay; type: functional, cell-based; conditions: SW-620, 72 h; summary of the method: as §2
MDA-MB-231 [17] = test: Cytotoxicity against human MDA-MB-231 cells selected at 100 ug/ml vinblastine after 72 hrs by MTT assay; type: functional, cell-based; conditions: MDA-MB-231, 72 h, in the assay text read “100 ng/ml” for “100 ug/ml”; summary of the method: as §2
MDA-MB-231 [18] = test: Cytotoxicity against human MDA-MB-231 cells after 72 hrs by MTT assay; type: functional, cell-based; conditions: MDA-MB-231, 72 h; summary of the method: as §2
[19] = Cytotoxicity against P-gp-negative human KB-3-1 cells after 72 hrs by MTT assay in presence of 100 nM TQR; conditions: KB 3-1, 72 h
NIH3T3 [20] = test: Cytotoxicity against mouse NIH/3T3 cells transfected with wild-type P-gp G185 after 72 hrs by MTT assay; type: functional, cell-based; conditions: NIH3T3, 72 h; summary of the method: as §4
[21] = Cytotoxicity against P-gp expressing human KBV1 cells after 72 hrs by MTT assay in presence of 10 uM CsA; type: functional, cell-based; conditions: KB-V1, 72 h; summary of the method: as §5
NIH3T3 [22] = test: Cytotoxicity against mouse NIH/3T3 cells selected at 30 ug/ml vincristine after 72 hrs by MTT assay; type: functional, cell-based; conditions: NIH3T3, 72 h, in the assay text read “30 ng/ml” for “30 ug/ml”; summary of the method: as §4
LLC-PK1 [23] = test: Cytotoxicity against pig LLC-PK1 cells transfected with empty vector after 72 hrs by MTT assay; type: cell-based; conditions: Sus scrofa, LLC-PK1, 72 h; summary of the method: as §1
[24] = Cytotoxicity against P-gp expressing human KBV1 cells after 72 hrs by MTT assay in presence of 100 uM DCPQ; conditions: KB-V1, 72 h
CHO [25] = test: Cytotoxicity against CHO cells selected at 1 ug/mL colchicine after 72 hrs by MTT assay; type: functional, cell-based; conditions: Cricetulus griseus
Summary of the method: (§6)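 CHO and colchicine-selected C5 cells kept in AlphaMEM with 10% FBS. MTT assay: 4000 cells/well settled 24 h, then serially diluted drug added. Incubated 72 h at 37 °C, 5% CO2. MTT in IMDM for 4 h, then acidified ethanol lysis for 15 min. Read A570, background-corrected at 690 nm. IC50 is the concentration giving 50% of untreated absorbance. Three experiments, each in triplicate.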

[26] = Selectivity ratio of IC50 for pig LLC-PK1 cells transfected with empty vector to IC50 for pig LLC-PK1 cells; type: ADME, cell-based, Sus scrofa; conditions: read-out: Ratio IC50
Summary of the method: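 Selectivity ratio: IC50 in the parental or empty-vector cells divided by IC50 in the P-gp-expressing cells (KB-V1, or ABCB1-transfected LLC-PK1). MTT assay: 4000 cells/well established for 24 h, then 72 h exposure to serially diluted drug at 37 °C, 5% CO2. MTT for 4 h, acidified ethanol lysis, A570 corrected at A690. IC50 is the concentration giving 50% of untreated absorbance, from at least three experiments.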

[27] = Cytotoxicity against P-gp-negative human KB-3-1 cells after 72 hrs by MTT assay in presence of 100 nM DCPQ; conditions: KB 3-1, 72 h
[28] = Cytotoxicity against human Ew36 cells selected at 120 ng/mL vincristine after 72 hrs by MTT assay; type: functional, cell-based; conditions: Ew36, 72 h; summary of the method: as §2
CHO [29] = test: Cytotoxicity against CHO cells after 72 hrs by MTT assay; type: cell-based; conditions: Cricetulus griseus; summary of the method: as §6
NIH3T3 [30] = test: Cytotoxicity against 2.4 ug/mL vincristine selected mouse NIH/3T3 cells transfected with P-gp Ser to Asp phosphorylation mutant after 72 hrs by MTT assay; type: functional, cell-based; conditions: NIH3T3, 72 h; summary of the method: as §4
HEK293 [31] = test: Cytotoxicity against human HEK293 cells transfected with plasmid expressing MDR1 after 72 hrs by MTT assay; type: functional, cell-based; conditions: HEK293, 72 h
Summary of the method: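 ABCB1-transfected HEK293 grown in DMEM with 10% FBS and 1 mg/mL G418. MTT assay: 4000 cells/well for 24 h, serial drug dilutions, 72 h at 37 °C, 5% CO2. MTT 4 h, acidified ethanol lysis, A570 corrected at 690 nm. IC50 at 50% of untreated absorbance. Three experiments in triplicate.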

[32] = Cytotoxicity against human ZR-75B cells after 72 hrs by MTT assay; type: functional, cell-based; summary of the method: as §2

solubility [5]: < 0.2 µg/mL
Compound: COc1ccc(NC(=S)NNC2=c3ccccc3=NC2=O)cc1
pIC50 (LLC-PK1 [1]): 5.40
pIC50 [2]: 5.92
pIC50 [3]: 4.65
pIC50 [4]: 4.94
pIC50 (NIH3T3 [6]): 5.44
pIC50 [7]: 5.01
pIC50 (NIH3T3 [8]): 5.50
pIC50 [9]: 5.65
pIC50 [10]: 5.61
pIC50 (NCI/ADR-RES): 5.42
pIC50 (HEK293 [11]): 5.21
pIC50 [12]: 4.86
pIC50 (OVCAR-8): 5.17
pIC50 [13]: 4.94
pIC50 (SW-620 [14]): 5.43
pIC50 (NIH3T3 [15]): 5.09
pIC50 (SW-620 [16]): 5.04
pIC50 (MDA-MB-231 [17]): 5.31
pIC50 (MDA-MB-231 [18]): 4.86
pIC50 [19]: 4.92
pIC50 (NIH3T3 [20]): 5.97
pIC50 [21]: 5.08
pIC50 (NIH3T3 [22]): 5.34
pIC50 (LLC-PK1 [23]): 4.43
pIC50 [24]: 4.85
pIC50 (CHO [25]): 6.01
selectivity ratio [26]: 9.2
pIC50 [27]: 4.91
pIC50 [28]: 6.00
pIC50 (CHO [29]): 5.52
pIC50 (NIH3T3 [30]): 5.50
pIC50 (HEK293 [31]): 5.59
pIC50 [32]: 5.30
